Measured values from different studies.
Protocols differ between the studies behind these lines.
Target: Phosphorylase b kinase gamma catalytic chain, liver/testis isoform (PHKG2, Homo sapiens, UniProt P15735)
One construct used (P15735 1-406): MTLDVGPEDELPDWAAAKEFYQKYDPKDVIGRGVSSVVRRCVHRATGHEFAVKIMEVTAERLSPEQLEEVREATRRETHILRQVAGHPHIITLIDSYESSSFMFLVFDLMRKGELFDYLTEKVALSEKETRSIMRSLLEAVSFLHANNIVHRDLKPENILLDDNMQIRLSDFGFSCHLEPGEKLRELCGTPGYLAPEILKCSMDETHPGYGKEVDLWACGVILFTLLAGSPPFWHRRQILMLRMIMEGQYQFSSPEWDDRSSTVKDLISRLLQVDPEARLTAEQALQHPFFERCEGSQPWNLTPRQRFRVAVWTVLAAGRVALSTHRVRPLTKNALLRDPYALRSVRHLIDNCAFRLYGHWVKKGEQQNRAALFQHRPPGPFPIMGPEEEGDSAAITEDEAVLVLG

| Compound | test | conditions | endpoint | result |
| --- | --- | --- | --- | --- |
| CC(C)c1ccc(NC(=O)c2cccs2)c(-c2nc3ccccc3[nH]c2=O)c1 | enzyme activity, inhibitor | 1 µM | activity vs control | 96% |
| CO[C@@H](C)c1c(Nc2ccc([C@H](N(C)C(=O)C3CCS(=O)(=O)CC3)C(F)(F)F)cc2)cnc2cc(Cl)nn12 | cell-free assay, competition with immobilised ligand | 1 µM | remaining binding | 96% |
| CC/C(=N\NC(=O)NCc1cccc(O)c1)c1ccc(O)c(C)c1O | enzyme activity, inhibitor | 0.1 µM | inhibition | -2.9% |
| CCN(CC)CCNC(=O)c1c(C)[nH]c(/C=C2\C(=O)Nc3ccc(F)cc32)c1C | enzyme activity, inhibitor | 0.3 µM | inhibition | 81% |
| Cc1sc(C(=O)NC2COC2)cc1-n1cc(NC(=O)Nc2c(F)cccc2Cl)cn1 | enzyme activity, inhibitor | 10 µM | remaining activity | 88.5% |
| CCc1ccccc1C(=O)Nc1n[nH]c2c(C)c(F)c(C3C(C#N)=C(C)N(C)C(C)=C3C#N)cc12 | cell-free assay, competition with immobilised ligand | 1 µM | remaining binding | 81% |
| CCCS(=O)(=O)Nc1ccc(F)c(C(=O)c2c[nH]c3ncc(-c4ccc(Cl)cc4)cc23)c1F | enzyme activity, inhibitor | 1 µM | inhibition | < 10% |
| Nc1ncnc2occ(-c3ccc(NC(=O)Nc4cc(C(F)(F)F)ccc4F)cc3)c12 | cell-free assay, inhibitor | 20 µM | remaining signal | 53% |
| CC(C)CC(=O)N1CCc2nc(-c3ccc(Br)cc3)nc(N(C)Cc3ccccc3)c2C1 | cell-free assay, competition with immobilised ligand | 0.1 µM | remaining binding | 100% |
| CCCOc1ccc(OC)c(F)c1C(=O)c1ccc(C(=O)N[C@@H]2CNC[C@H]2NC(=O)c2ccc3[nH]ncc3c2)cc1 | enzyme activity, inhibitor | 10 µM | remaining activity | 51% |
| COc1cc2c(Nc3ccc(Br)cc3F)ncnc2cc1OCC1CCN(C)CC1 | cell-free assay | 0.5 µM | remaining signal | 99.1% |
| c1ccc(CNc2nc(N3CCOc4ccccc43)nc3c2CCCC3)cc1 | target engagement in cells, inhibitor, chemoproteomics | 20 mM | inhibition | -2.7% |
| O=C(Nc1cccnn1)N1CC(C/C=C/c2cncc(Oc3ccc(C(F)(F)F)cn3)n2)C1 | cell-free assay, competition with immobilised ligand | 1 µM | remaining binding | 100% |
| N#CCCc1ccc2c(c1)-c1[nH]c3ccc([N+](=O)[O-])cc3c1CC(=O)N2 | cell-free assay | 0.5 µM | remaining signal | 99.1% |
| Cc1ccc(Nc2nccc(N(C)c3ccc4c(C)n(C)nc4c3)n2)cc1S(N)(=O)=O | enzyme activity, inhibitor | 0.3 µM | inhibition | -4% |
| COc1ccc2c(c1)O[C@H](c1ccc(OC)c(OC)c1)C[C@@H]2NC(=O)C1(c2ccc3c(c2)OC(F)(F)O3)CC1 | cell-free assay, competition with immobilised ligand | 1 µM | remaining binding | 93% |
| CC(C)(C)c1nc2c(s1)c1nc(N)ncc1c1ccc(NS(=O)(=O)c3c(F)cccc3F)c(F)c12 | enzyme activity, inhibitor, radiometric | 1 µM | remaining activity | 92% |
| CS(=O)(=O)CCNCc1ccc(-c2ccc3ncnc(Nc4ccc(OCc5cccc(F)c5)c(Cl)c4)c3c2)o1 | cell-free assay | 0.5 µM | remaining signal | 99.5% |
| CC(=O)N1CCC(c2ccc(C(=O)NC3=NCCN3)cc2C(F)(F)F)CC1 | cell-free assay, competition with immobilised ligand | 1 µM | remaining binding | 100% |
